Series [1] can be described thus: Thermodynamic solubility of the compound in pH 6.8 phosphate buffer after 24 hrs by HPLC analysis. It is filed as physicochemical. As to conditions: read-out: Therm_solubility. In a few lines:
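Excess solid in pH 6.8 phosphate buffer was shaken 24 h at 25 °C and centrifuged (3000 and 11000 rpm, 10 min). Supernatant was diluted in 50% aqueous acetonitrile and quantified by reversed-phase HPLC (0.1% phosphoric acid/acetonitrile, 40 °C column, UV 210 nm).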

The nature of series [2]: Drug metabolism in human liver microsomes assessed per mg protein after 15 mins. As to conditions: read-out: Drug metabolism. It is filed as ADME, microsome. The method, boiled down: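 Compound was incubated 15 min with human liver microsomes at 1 mg protein/mL; the value is reported as percent metabolized.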
On the technique in general: Liver microsomes are vesicles of endoplasmic reticulum, rich in cytochrome P450 enzymes.

The target of series [3] is T1, Glucose-dependent insulinotropic receptor (Homo sapiens, UniProt Q8TDV5).
T1 sequence (Q8TDV5 whole entry): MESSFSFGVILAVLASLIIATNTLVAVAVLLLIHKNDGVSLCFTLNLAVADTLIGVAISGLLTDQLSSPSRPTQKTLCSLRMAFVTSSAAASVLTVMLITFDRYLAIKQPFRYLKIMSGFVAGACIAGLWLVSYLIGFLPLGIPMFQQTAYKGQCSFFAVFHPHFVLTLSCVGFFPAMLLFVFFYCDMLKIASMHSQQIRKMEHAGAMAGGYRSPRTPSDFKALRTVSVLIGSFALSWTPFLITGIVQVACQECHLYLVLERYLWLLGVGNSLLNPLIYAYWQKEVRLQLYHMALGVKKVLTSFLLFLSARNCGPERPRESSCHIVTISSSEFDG
Kind of series: Agonist activity at human GPR119 expressed in Flp-In-T-Rex-HEK293 cells assessed as stimulation of cAMP level measured after 30 mins by HTRF assay. It is filed as functional, cell-based. The method, boiled down:
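Flp-In-T-Rex-HEK293 cells overexpressing human GPR119 were induced with tetracycline for 24 h, then seeded at 5000 cells/well in DMEM with 1 mM IBMX and 0.01% BSA. Cells were exposed to compound for 30 min at 37 °C, and cAMP was read by HTRF (HiRange kit). Basal cAMP was subtracted, and EC50 is the concentration giving 50% of maximal response on dose-response curves.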
Background: Cyclic AMP is a second messenger, typically raised through Gs and lowered through Gi signalling.

The nature of series [4]: Oral bioavailability in Sprague-Dawley rat at 10 mg/kg administered as single dose by LC-MS/MS analysis. It is filed as ADME, organism-based. As to conditions: in vivo. In a few lines:
(§1)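 Fasted male Sprague-Dawley rats received a single dose, either 3 mg/kg iv in 20% 2-hydroxypropyl-β-cyclodextrin or 10 mg/kg orally in 0.5% methylcellulose with 0.1% Tween80. Tail-vein blood was taken at each time point and spun to plasma. Analyte was quantified by LC-MS/MS, and parameters were derived by non-compartmental analysis.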

Series [5] can be described thus: Half life in Sprague-Dawley rat at 3 mg/kg, iv administered as single dose by LC-MS/MS analysis. It is filed as ADME, organism-based. As to conditions: in vivo. In a few lines:
as §1

Series [6] is described as follows: AUC (0 to infinity) in Sprague-Dawley rat at 10 mg/kg, po administered as single dose by LC-MS/MS analysis. As to conditions: in vivo. Also noted: dose 10 mg/kg, route oral, time infinity. It is filed as ADME, organism-based. The method, boiled down: as §1
The nature of series [7]: Permeability of the compound at pH 6.2 by PAMPA. As to conditions: read-out: permeability. It is filed as physicochemical. A general note: PAMPA measures passive passage across an artificial lipid membrane.
Series [8] in a line: Volume of distribution at steady state in Sprague-Dawley rat at 3 mg/kg, iv administered as single dose by LC-MS/MS analysis. It is filed as ADME, organism-based. As to conditions: in vivo, read-out: Vdss. The method, boiled down: as §1
Series [9] in a line: Clearance in Sprague-Dawley rat at 3 mg/kg, iv administered as single dose by LC-MS/MS analysis. As to conditions: in vivo. It is filed as ADME, organism-based. In a few lines: as §1

One may read the EC50 as the midpoint of the concentration-response curve. What is called bioavailability is dose-corrected exposure relative to a reference, in per cent. By half-life is commonly meant how long it takes for the measured level to halve. Low readings indicate fast loss, high ones slow loss. A word on the AUC(0-inf): it is total exposure, with the tail of the curve extrapolated. Low values mean low exposure, high ones high exposure. A word on the clearance: it is the volume of plasma or blood freed of the substance per unit of time.

In brackets after ≈: the same amount, converted by molar mass.

With `CC(C)(OC(=O)N1CCC(n2ncc3cc(-c4ccc(S(C)(=O)=O)cc4)ncc32)CC1)C(F)F`, the solubility thermodynamic at 24 h in [1] turned out to be 0.28 µM (≈ 0.138 µg/mL).

As for `CC(C)OC(=O)N1CCC(n2ncc3cc(-c4ccc(S(C)(=O)=O)cc4)ncc32)CC1`, the solubility thermodynamic at 24 h in series [1] was determined as 1.51 µM (≈ 0.668 µg/mL).

For `CC(C)COC(=O)N1CCC(n2ncc3cc(-c4ccc(S(C)(=O)=O)cc4)ncc32)CC1`, the solubility thermodynamic at 24 h in series [1] was 1.18 µM (≈ 0.539 µg/mL).

With `CCNC(=O)c1cc(F)c(-c2cc3cnn(C4CCN(C(=O)OC(C)C)CC4)c3cn2)cc1F`, the solubility thermodynamic at 24 h in [1] came out at 2.84 µM (≈ 1.34 µg/mL). Moreover, the metabolised at 0.25 h in series [2] is 12.4%.

With `CCc1cnc(N2CCC(n3ncc4cc(-c5ccc(S(C)(=O)=O)cc5)ncc43)CC2)nc1`, in series [1], the solubility thermodynamic at 24 h was 0.26 µM (≈ 0.12 µg/mL).

`CCc1cnc(N2CCC(n3nnc4cc(-c5ccc(S(C)(=O)=O)cc5)ncc43)CC2)nc1`: the EC50 in [3] was found to be 21 nM. For the same compound, the solubility thermodynamic at 24 h in series [1] was determined as 0.28 µM (≈ 0.13 µg/mL).

As to `CCNC(=O)c1c(C)cc(-c2cc3nnn(C4CCN(c5ncc(CC)cn5)CC4)c3cn2)cc1C`, the EC50 in [3] worked out at 27 nM. For the same compound, in series [1], the solubility thermodynamic at 24 h turned out to be 5.01 µM (≈ 2.43 µg/mL).

As to `CCNC(=O)c1ccc(-c2cc3nnn(C4CCN(c5ncc(CC)cn5)CC4)c3cn2)cc1Cl`, the EC50 in series [3] came to 18 nM. In [1], the solubility thermodynamic at 24 h is less than 0.16 µM.

`CCNC(=O)c1ccc(-c2cc3nnn(C4CCN(c5ncc(CC)cn5)CC4)c3cn2)c(F)c1F`: in [3], the EC50 amounted to 10 nM.

Regarding `CC(C)OC(=O)N1CCC(n2nnc3cc(-c4cc(F)c(C(=O)N5CCC5)cc4F)ncc32)CC1`, in series [3], the EC50 came out at 61 nM. Also, in series [1], the solubility thermodynamic at 24 h is 2.7 µM (≈ 1.31 µg/mL). In series [2], the metabolised at 0.25 h stood at 5.4%.

As for `CCc1cnc(N2CCC(n3nnc4cc(-c5ccc(S(C)(=O)=O)c(F)c5)ncc43)CC2)nc1`, the EC50 in series [3] came out at 9 nM. Moreover, the solubility thermodynamic at 24 h in series [1] is less than 0.15 µM.

`CCNC(=O)c1ccc(-c2cc3nnn(C4CCN(c5ncc(CC)cn5)CC4)c3cn2)c(C(F)(F)F)c1`: the 50% effective concentration (EC50) in series [3] was 60 nM. In addition, the solubility thermodynamic at 24 h in [1] is 1.2 µM (≈ 0.629 µg/mL).

With `CCNC(=O)c1ccc(-c2cc3nnn(C4CCN(c5ncc(CC)cn5)CC4)c3cn2)cc1C(F)(F)F`, in series [3], the EC50 was 39 nM. Further, the solubility thermodynamic at 24 h in series [1] turned out to be 0.51 µM (≈ 0.268 µg/mL).

As to `CCNC(=O)c1cc(F)c(-c2cc3nnn(C4CCN(C(=O)OC(C)C)CC4)c3cn2)cc1F`, the concentration for a half-maximal effect (EC50) in series [3] stood at 37 nM. Also, in series [1], the solubility thermodynamic at 24 h was found to be 5.5 µM (≈ 2.6 µg/mL). Besides, in series [2], the metabolised at 0.25 h came out at 11%.

As to `CCNC(=O)c1cc(F)c(-c2cc3nnn(C4CCN(c5ncc(CC)cn5)CC4)c3cn2)cc1F`, in series [3], the EC50 turned out to be 2 nM. In addition, the solubility thermodynamic at 24 h in series [1] came to 0.24 µM (≈ 0.118 µg/mL).

Regarding `CCc1cnc(N2CCC(n3ncc4cc(-c5ccc(S(C)(=O)=O)cc5)c(C)cc43)CC2)nc1`, in series [3], the EC50 came out at 70 nM.

Regarding `CCc1cnc(N2CCC(n3ncc4cc(-c5ccc(S(C)(=O)=O)cc5)ccc43)CC2)nc1`, in series [3], the EC50 came to 14 nM. Besides, the solubility thermodynamic at 24 h in series [1] is less than 0.11 µM.

With `CCNC(=O)c1ccc(-c2cc3nnn(C4CCN(c5ncc(CC)cn5)CC4)c3cn2)c(C)c1`, in [3], the EC50 was determined as 19 nM. For the same compound, in [1], the solubility thermodynamic at 24 h is less than 0.09 µM.

Turning to `CCc1cnc(N2CCC(n3nnc4cc(-c5ccc(S(C)(=O)=O)cc5)ccc43)CC2)nc1`, in series [3], the EC50 turned out to be 31 nM. Moreover, the solubility thermodynamic at 24 h in series [1] is less than 0.13 µM.

In series [4], `CC(C)OC(=O)N1CCC(n2nnc3cc(-c4cc(F)c(C(=O)N5CCCC5)cc4F)ncc32)CC1` gave a bioavailability of 16.7%. The EC50 in series [3] came out at 65 nM. In addition, in series [5], the half-life is 14.5 min. The same compound gave an AUC(0-inf) in series [6] of 1030 ng·h/mL. For the same compound, the solubility thermodynamic at 24 h in series [1] was determined as 15.9 µM (≈ 7.93 µg/mL). Besides, the Papp in series [7] turned out to be 97 ×10⁻⁶ cm/s. In series [8], the Vd is 0.557 L/kg. Besides, the metabolised at 0.25 h in series [2] stood at 9.3%. Moreover, the clearance in series [9] is 27.2 mL/min/kg.

Regarding `CCc1cnc(N2CCC(n3nnc4cc(-c5ccc(S(C)(=O)=O)cc5F)ncc43)CC2)nc1`, in [3], the EC50 came to 7 nM. Also, the solubility thermodynamic at 24 h in series [1] is less than 0.12 µM.

`CC(C)NC(=O)c1cc(F)c(-c2cc3nnn(C4CCN(C(=O)OC(C)C)CC4)c3cn2)cc1F`: the EC50 in [3] stood at 33 nM. The solubility thermodynamic at 24 h in series [1] came out at 0.84 µM (≈ 0.409 µg/mL).

Turning to `CCNC(=O)c1ccc(-c2cc3nnn(C4CCN(c5ncc(CC)cn5)CC4)c3cn2)c(Cl)c1`, the EC50 in [3] was 13 nM. The solubility thermodynamic at 24 h in series [1] amounted to 0.24 µM (≈ 0.118 µg/mL).

Take `CCNC(=O)c1ccc(-c2cc3nnn(C4CCN(c5ncc(CC)cn5)CC4)c3cn2)cc1C`: the EC50 in series [3] came to 18 nM. Moreover, in series [1], the solubility thermodynamic at 24 h was 1.79 µM (≈ 0.842 µg/mL).

In the case of `CCNC(=O)c1cc(C)c(-c2cc3nnn(C4CCN(c5ncc(CC)cn5)CC4)c3cn2)c(C)c1`, the EC50 in series [3] turned out to be 83 nM. Moreover, the solubility thermodynamic at 24 h in series [1] turned out to be 1.86 µM (≈ 0.901 µg/mL).

Consider `CCNC(=O)c1ccc(-c2cc3nnn(C4CCN(c5ncc(CC)cn5)CC4)c3cn2)c(F)c1`, for which the EC50 in series [3] is 15 nM.

For `CCc1cnc(N2CCC(n3ncc4c(C)c(-c5ccc(S(C)(=O)=O)cc5)ccc43)CC2)nc1`, in series [3], the EC50 was 3420 nM.
